The nature of test [1]: hit retest on RPL19A-GFP reporter strain – cell-based, S. cerevisiae, flow cytometry, cherry picks, mother/daughter gates, confirmation (AID 2270;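 active = GFP response below 50% of the DMSO control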). Particulars: 3 h, at 10 µM, stronger effect = lower value, 100 = same GFP as DMSO wells. (Flow cytometry measures light scatter and fluorescence of single cells or particles in a stream.)
The nature of test [2]: yeast TOR pathway reporter LAP4-GFP change – cell-based, cherry picks, flow cytometry, mother/daughter gates, confirmation (AID 2271;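 active = GFP response above 150% of the DMSO control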;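 note: ratio of sample to DMSO plate mean so 100% equals DMSO level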). The note with it: S. cerevisiae LAP4-GFP strain, 3 h, at 10 µM, stronger effect = higher value, 100 means same as DMSO control. The essentials: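 System: GFP-fusion yeast strain; Incubation: compound exposure 3 h at 30 °C, end-over-end rotation; Measured by: GFP by flow cytometry; Read-out: median GFP fluorescence as percent of plate-mean DMSO wells; Medium: synthetic complete (SC) yeast growth medium; Compound: single test-compound dose, 10 µM final; Benchmarks: DMSO-only negative wells, rapamycin 400 ng/mL positive wells.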

A short description of test [3]: TOR pathway reporter MEP2-GFP, retest of hits – S. cerevisiae, flow cytometry GFP, cherry picks, confirmation (AID 2272;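 active = GFP response above 150% of the DMSO control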;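 note: ratio of well signal to plate DMSO mean so 100% equals DMSO level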). Particulars: S. cerevisiae MEP2-GFP strain, 3 h, at 10 µM, stronger effect = higher value.
Test [4] is described as follows: yeast AGP1-GFP fluorescence change, single-dose – cell-based, flow cytometry, S. cerevisiae, cherry picks, confirmation (AID 2273).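 Note: median GFP channel fluorescence over the whole cell population gate.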 The note with it: S. cerevisiae AGP1-GFP strain, 3 h, at 10 µM.
The nature of test [5]: TOR pathway CIT2 reporter hit retest – S. cerevisiae, GFP fusion, cherry picks, mother/daughter gates, confirmation (AID 2274). Particulars: S. cerevisiae CIT2-GFP strain, flow cytometry, 3 h, at 10 µM, stronger effect = higher value.
The mark [6] stands for this setting: measured here: daughter cell gate.
Setting [7] is: measured here: mother cell gate.
Where [8] appears, read: measured here: daughter cell gate response.
Setting [9] is: measured here: mother cell gate response.

These results are taken from PubChem BioAssay.

The source made the active and inactive calls.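 Rule for the calls, unless noted: active = GFP response above 150% of the DMSO level; inconclusive = fewer than 70 events counted for a yeast strain; inactive = the rest.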

Take `COC(=O)Cn1cc(/C=C/[N+](=O)[O-])c2ccccc21`: the GFP response vs DMSO in test [1] is 101% (inactive); in test [1] (setting [6]), 103%; in test [1] (setting [7]) it was 100%; in test [3], 101% (inactive). Besides, the GFP response relative to DMSO in test [2] is 145% (inactive); in test [2] (setting [8]) it was 146%; in test [2] (setting [9]), 145%. Also, the GFP response, % of DMSO was 103% (inactive) in test [4], 106% (inactive) in test [5], 108% in test [5] (setting [6]) and 103% in test [5] (setting [7]).

In the case of `Cc1cc(NCCCN2CCOCC2)n2nc(C)c(-c3ccc(F)cc3)c2n1`, the GFP response vs DMSO in test [1] is 95.3% (inactive); in test [1] (setting [6]), 95.9%; in test [1] (setting [7]), 95.6%; in test [3], 103% (inactive). Also, the GFP response relative to DMSO was 104% (inactive) in test [2], 97.5% in test [2] (setting [8]) and 105% in test [2] (setting [9]). The GFP response, % of DMSO is 101% (inactive) in test [4], 97.2% (inactive) in test [5], 95.8% in test [5] (setting [6]) and 99.3% in test [5] (setting [7]).

In the case of `O=C(c1ccc2c(c1)OCO2)N1CCN(c2ccc(F)cc2)CC1`, the GFP response vs DMSO in test [1] is 103% (inactive); in test [1] (setting [6]), 101%; in test [1] (setting [7]) it was 102%; in test [3], 102% (inactive). Moreover, the GFP response relative to DMSO is 90.2% (inactive) in test [2], 89.5% in test [2] (setting [8]) and 91.1% in test [2] (setting [9]). For the same molecule, the GFP response, % of DMSO is 98.5% (inactive) in test [4], 99.1% (inactive) in test [5], 96.5% in test [5] (setting [6]) and 99.8% in test [5] (setting [7]).

Turning to `Cc1cccc(CS(=O)(=O)c2ncc(Cl)c(C(=O)NCc3ccc4c(c3)OCO4)n2)c1`, the GFP response vs DMSO in test [1] was 99.7% (inactive); in test [1] (setting [6]), 99%; in test [1] (setting [7]) it was 102%; in test [3], 102% (inactive). For the same molecule, the results for the GFP response relative to DMSO in test [2], in test [2] (setting [8]) and in test [2] (setting [9]) were 90.2% (inactive), 91% and 91.1%, respectively. In addition, the GFP response, % of DMSO is 98.7% (inactive) in test [4], 107% (inactive) in test [5], 105% in test [5] (setting [6]) and 108% in test [5] (setting [7]).

As for `CC(C)c1ccc(C2C3CSCC=C3C(C#N)=C(N)C2(C#N)C#N)cc1` (stereo not drawn), the GFP response vs DMSO in test [1] is 97.2% (inactive); in test [1] (setting [6]), 97.8%; in test [1] (setting [7]) it was 95.3%; in test [3], 101% (inactive). Also, the GFP response relative to DMSO in test [2] is 111% (inactive); in test [2] (setting [8]), 108%; in test [2] (setting [9]) it was 115%. The GFP response, % of DMSO was 105% (inactive) in test [4], 99.7% (inactive) in test [5], 100% in test [5] (setting [6]) and 97.7% in test [5] (setting [7]).

Consider `COc1ccc(C2CC(c3c(-c4ccccc4)c4cc(Cl)ccc4[nH]c3=O)=NN2S(C)(=O)=O)cc1OC` (stereo not drawn), for which the GFP response vs DMSO was 99.6% (inactive) in test [1], 101% in test [1] (setting [6]), 98.5% in test [1] (setting [7]) and 96.2% (inactive) in test [3]. The GFP response relative to DMSO in test [2] was 91.5% (inactive); in test [2] (setting [8]), 92.8%; in test [2] (setting [9]), 89.7%. For the same molecule, the GFP response, % of DMSO is 98.3% (inactive) in test [4], 99.7% (inactive) in test [5], 99.1% in test [5] (setting [6]) and 98.5% in test [5] (setting [7]).

Take `O=C(N=Nc1c(O)[nH]c2ccccc12)c1ccco1`: the GFP response vs DMSO in test [1] is 98.2% (inactive); in test [1] (setting [6]), 98.6%; in test [1] (setting [7]) it was 97.8%; in test [3] it was 98.8% (inactive). Besides, the values for the GFP response relative to DMSO in test [2], in test [2] (setting [8]) and in test [2] (setting [9]) were 99.8% (inactive), 98.2% and 102%, respectively. The GFP response, % of DMSO in test [4] is 100% (inactive); in test [5], 103% (inactive); in test [5] (setting [6]) it was 102%; in test [5] (setting [7]), 102%.

`O=[N+]([O-])c1cccc(/C=N/Nc2ncc(Br)cn2)c1`: the GFP response vs DMSO in test [1] is 90.9% (inactive); in test [1] (setting [6]) it was 88.5%; in test [1] (setting [7]), 90.6%; in test [3] it was 128% (inactive). Further, the GFP response relative to DMSO in test [2] was 129% (inactive); in test [2] (setting [8]), 121%; in test [2] (setting [9]), 132%. Moreover, the GFP response, % of DMSO in test [4] was 137% (inactive); in test [5], 86.1% (inactive); in test [5] (setting [6]), 86.9%; in test [5] (setting [7]), 83.7%.

For `O=C(OCC(=O)N1CCN(C(=O)c2ccco2)CC1)c1cc(-c2cccc(Br)c2)nc2ccccc12`, the GFP response vs DMSO is 80.3% (inactive) in test [1], 75.5% in test [1] (setting [6]), 76.9% in test [1] (setting [7]) and 125% (inactive) in test [3]. The GFP response relative to DMSO in test [2] is 139% (inactive); in test [2] (setting [8]), 117%; in test [2] (setting [9]), 144%. In addition, the GFP response, % of DMSO in test [4] is 127% (inactive); in test [5], 128% (inactive); in test [5] (setting [6]), 114%; in test [5] (setting [7]), 125%.

As to `c1cnc2c(SCc3ccc(-c4nnco4)cc3)cccc2c1`, the GFP response vs DMSO in test [1] was 98.2% (inactive); in test [1] (setting [6]), 96.4%; in test [1] (setting [7]), 97.5%; in test [3], 106% (inactive). The GFP response relative to DMSO was 108% (inactive) in test [2], 108% in test [2] (setting [8]) and 110% in test [2] (setting [9]). Besides, the GFP response, % of DMSO is 104% (inactive) in test [4], 94.4% (inactive) in test [5], 90.5% in test [5] (setting [6]) and 96% in test [5] (setting [7]).

On to `CCCCc1nnc(NC(=O)c2nc3nccc(C)n3n2)s1`, for which the GFP response vs DMSO was 98.7% (inactive) in test [1], 98.3% in test [1] (setting [6]), 99.8% in test [1] (setting [7]) and 106% (inactive) in test [3]. Moreover, the GFP response relative to DMSO is 96.5% (inactive) in test [2], 95% in test [2] (setting [8]) and 96.5% in test [2] (setting [9]). Moreover, the GFP response, % of DMSO was 104% (inactive) in test [4], 109% (inactive) in test [5], 109% in test [5] (setting [6]) and 110% in test [5] (setting [7]).

Consider `COCCNC(=O)c1ccccc1-c1nc(-c2ccccc2Cl)no1`, for which the GFP response vs DMSO in test [1] is 98% (inactive); in test [1] (setting [6]), 97.1%; in test [1] (setting [7]) it was 98.9%; in test [3], 105% (inactive). Moreover, the GFP response relative to DMSO was 101% (inactive) in test [2], 99.2% in test [2] (setting [8]) and 99.3% in test [2] (setting [9]). The GFP response, % of DMSO in test [4] was 96% (inactive); in test [5], 105% (inactive); in test [5] (setting [6]) it was 105%; in test [5] (setting [7]) it was 103%.

On to `COc1ccc(C2=CC(=O)N(Nc3ccccc3)C2=O)cc1`, for which the GFP response vs DMSO was 102% (inactive) in test [1], 101% in test [1] (setting [6]), 95.8% in test [1] (setting [7]) and 107% (inactive) in test [3]. Moreover, the GFP response relative to DMSO in test [2] was 178% (active); in test [2] (setting [8]), 170%; in test [2] (setting [9]), 172%. For the same molecule, the GFP response, % of DMSO in test [4] was 105% (inactive); in test [5] it was 99.1% (inactive); in test [5] (setting [6]), 108%; in test [5] (setting [7]) it was 90.2%.
